Assay results published in ChEMBL document CHEMBL2385024, “Antiviral alkaloids produced by the mangrove-derived fungus Cladosporium sp. PJX-41” (J Nat Prod, 2013).

System: Influenza A virus
Assay: Antiviral activity against Influenza A virus H1N1 infected in dog MDCK cells after 48 hrs by CPE inhibition assay
Assay type: functional, organism-based
Method in brief: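 CPE-inhibition format against influenza A (H1N1), with ribavirin run in parallel as the positive control; activity is expressed as IC50.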

In the case of `CC(C)=C1NC(=O)[C@@H](C[C@]2(O)c3ccccc3N3C(=O)[C@H](C)N[C@H]32)n2c1nc1ccccc1c2=O`, the IC50 is reported as 82 µM.
With `O=C1N[C@H]2c3[nH]c4ccccc4c3C[C@@H]1n1c2nc2ccccc2c1=O` the IC50 was greater than 200 µM.
For `O=C1N[C@@H](O)c2nc3ccccc3c(=O)n2[C@@H]1Cc1c[nH]c2ccccc12`, the IC50 was 100 µM.
`O=C1NC(=O)[C@@H](Cc2c[nH]c3ccccc23)n2c1nc1ccccc1c2=O` gave an IC50 of 100 µM.
`O=C1NC(=O)[C@H](Cc2c[nH]c3ccccc23)n2c1nc1ccccc1c2=O` gave an IC50 of 85 µM.
`CC(C)=C1NC(=O)[C@@H](C[C@]2(O)c3ccccc3N3C(=O)C(C)(C)N[C@H]32)n2c1nc1ccccc1c2=O` showed an IC50 of 100 µM.
`CC(=O)O[C@@H](c1nc2ccccc2c(=O)n1[C@@H]1C[C@]2(OC1=O)c1ccccc1N1C(=O)C(C)(C)N(O)[C@H]12)C(C)C` gave an IC50 of 100 µM.
Compound `O=C1N[C@@H]2c3nc4ccccc4c(=O)n3[C@H]1CC21c2ccccc2N2C(=O)[C@@H]3CCCN3[C@H]21` (stereo not given in full) has an IC50 of 82 µM.
For `O=C1NCc2nc3ccccc3c(=O)n2[C@@H]1Cc1c[nH]c2ccccc12`, the IC50 was 100 µM.
`CC(C)[C@H]1NC(=O)[C@@H](C[C@]2(O)C(=O)Nc3ccccc32)n2c1nc1ccccc1c2=O` [CLADOQUINAZOLINE] showed an IC50 of 100 µM.
For `CC(=O)O[C@H](c1nc2ccccc2c(=O)n1[C@@H]1C[C@]2(OC1=O)c1ccccc1N1C(=O)[C@H](C)N[C@H]12)C(C)C` [DEOXYNORTRYPTOQUIVALINE], the IC50 was 87 µM.
In the case of `CC(=O)O[C@H](c1nc2ccccc2c(=O)n1[C@@H]1C[C@]2(OC1=O)c1ccccc1N1C(=O)C(C)(C)N[C@H]12)C(C)C` [DEOXYTRYPTOQUIVALINE], the IC50 is reported as 85 µM.
With `CC(C)[C@@H]1NC(=O)[C@@H](C[C@]2(O)C(=O)Nc3ccccc32)n2c1nc1ccccc1c2=O` [EPI-CLADOQUINAZOLINE] the IC50 was 100 µM.
`NC(=O)c1ncn([C@@H]2O[C@H](CO)[C@@H](O)[C@H]2O)n1` [RIBAVIRIN] gave an IC50 of 87 µM.
In the case of `CC(=O)O[C@H](c1nc2ccccc2c(=O)n1[C@@H]1C[C@]2(OC1=O)c1ccccc1N1C(=O)C(C)(C)N(O)[C@H]12)C(C)C` [TRYPTOQUIVALINE], the IC50 is reported as 89 µM.
